Results on 15 molecules are retold here after ChEMBL document CHEMBL1153612, “Synthesis and antitumor activity of novel dithiocarbamate substituted chromones” (Eur J Med Chem, 2009).

Holding throughout (assay type): functional, cell-based
For test [1], the system named is HeLa. The experiment in a line: Antiproliferative activity against human HeLa cells after 72 hrs by MTT assay. The gist of the method:
(§1)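 Cells seeded at 8000 per well in 96-well plates, exposed to compound for 72 h. MTT added at 0.5 mg/mL final and incubated 4 h. Formazan dissolved in DMSO, absorbance read at 570 nm. IC50 is the concentration giving 50% reduction in cell growth, reported as the mean of three repeated experiments.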
(Formazan colour is commonly taken as a measure of viable cells.)

A short description of test [2]: Antiproliferative activity against human MDA-MB-435S cells after 72 hrs by MTT assay. The method, boiled down: as §1
In test [3] the test system is SW480. Put plainly: Antiproliferative activity against human SW480 cells after 72 hrs by MTT assay. The following applies: SW480, 72 h. The method, boiled down:
as §1

A short description of test [4]: Antiproliferative activity against human LM7 cells after 72 hrs by MTT assay. The following applies: LM7, 72 h. The gist of the method:
as §1

The test system of test [5] is HEp-2. Put plainly: Antiproliferative activity against human Hep2 cells after 72 hrs by MTT assay. As to conditions: HEp-2, 72 h. The gist of the method:
as §1

The test system of test [6] is MCF7. The experiment in a line: Antiproliferative activity against human MCF7 cells after 72 hrs by MTT assay. The following applies: MCF7, 72 h. The method, boiled down:
as §1

The term pIC50 denotes the IC50 on a negative log10 scale, so that one unit is a factor of ten. The low end stands for a large IC50, the high end for a small IC50.

pIC50: −log10 of the molar value.

For the molecule `COc1ccc2c(=O)cc(CSC(=S)N3CCOCC3)oc2c1`, the negative logarithm of the IC50 (pIC50) in test [1] is less than 4.60; in test [2], 5.47; in test [3] it was 5.51; in test [4], 4.96; in test [5], 5.52; in test [6] it was less than 4.60.
Consider `O=c1cc(CSC(=S)N(CCCl)CCCl)oc2ccccc12`, for which the pIC50 in test [1] was less than 4.60; in test [2], 5.43; in test [3] it was 4.60; in test [4] it was less than 4.60; in test [5] it was 4.81; in test [6] it was less than 4.60.
`CCOC(=O)c1cc(=O)c2cc(CSC(=S)N3CCOCC3)ccc2o1`: the pIC50 in test [1], in test [2], in test [3], in test [4], in test [5] and in test [6] was less than 4.60 each time.
As for `CCOC(=O)c1cc(=O)c2cc(CSC(=S)N(C(C)C)C(C)C)ccc2o1`, the pIC50 in test [1] is less than 4.60; in test [2] it was 5.09; in test [3], less than 4.60; in test [4], less than 4.60; in test [5], 4.80; in test [6], less than 4.60.
Consider `O=c1cc(CSC(=S)N2CCOCC2)oc2ccc(Cl)cc12`, for which the pIC50 was 4.48 in test [1]; less than 4.60 in test [2]; less than 4.60 in test [3]; less than 4.60 in test [4]; 4.69 in test [5]; less than 4.60 in test [6].
For `O=c1c(CSC(=S)N2CCOCC2)coc2ccccc12`, the pIC50 in test [2] was 5.41; in test [3], 5.23; in test [4], 4.92; in test [5], 5.36; in test [6] it was 5.40.
For `O=c1c(SC(=S)N2CCCCC2)coc2ccc(Cl)cc12`, the pIC50 in test [1] is 5.08; in test [2], 4.88; in test [3] it was less than 4.60; in test [4], less than 4.60; in test [5], 4.91; in test [6] it was less than 4.60.
Take `Cc1ccc2occ(CSC(=S)N3CCOCC3)c(=O)c2c1`: the pIC50 is 5.21 in test [1]; 5.26 in test [2]; 5.42 in test [3]; 4.84 in test [4]; 5.40 in test [5]; 4.68 in test [6].
For `CCOC(=O)c1cc(=O)c2cc(CSC(=S)N3CCCC3)ccc2o1`, the negative-log IC50 (pIC50) is 5.18 in test [1]; 5.47 in test [2]; less than 4.60 in test [3]; 4.74 in test [4]; 5.05 in test [5]; less than 4.60 in test [6].
For the molecule `O=c1c(SC(=S)N2CCCCC2)coc2ccccc12`, the negative logarithm of the IC50 (pIC50) is 5.05 in test [1]; 4.76 in test [2]; 4.79 in test [3]; 5.11 in test [4]; 5.24 in test [5].
For `O=c1c(SC(=S)N2CCCC2)coc2ccccc12`, the pIC50 in test [1] was 5.42; in test [2] it was 5.72; in test [3], less than 4.60; in test [5] it was 5.13; in test [6], 4.91.
With `CC(C)N(C(=S)SCc1cc(=O)c2ccccc2o1)C(C)C`, the negative logarithm of the IC50 (pIC50) in test [2] was less than 4.40; in test [3], less than 4.40; in test [4] it was less than 4.60; in test [5], 4.87; in test [6], 4.50.
Regarding `CN1CCN(C(=S)SCc2coc3ccccc3c2=O)CC1`, the pIC50 in test [1] was 5.23; in test [2] it was 5.66; in test [4], 4.75; in test [5], 5.62; in test [6] it was 4.64.
As to `CC(C)N(C(=S)SCc1coc2ccc(Cl)cc2c1=O)C(C)C`, the negative logarithm of the IC50 (pIC50) in test [1] was less than 4.60; in test [2], less than 4.60; in test [3], less than 4.60; in test [4], less than 4.60; in test [5] it was 5.38.
Take `CCOC(=O)c1cc(=O)c2cc(CSC(=S)N(C)c3ccccc3)ccc2o1`: the pIC50 in test [1] was 4.74; in test [2], 4.87; in test [3] it was less than 4.60; in test [4], less than 4.60; in test [6] it was less than 4.60.
